# Screening results from PubChem BioAssay.
# Only some compounds are listed: those with a hit (about 1.9% of all), similar ones and a draw of the others.
# p-CIP stab down: compounds decreasing mouse p/CIP protein stability; 290,000 tested, 0.01% active; Q05BA5; decrease of EGFP signal, % at 10 µM; F442A p/CIP-EGFP cells, EGFP fluorescence, 16 h;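 active = EGFP signal decrease of at least 30% at 10 µM or well 3 SD below plate mean, unless failing retest; inactive = the rest, including hits failing retest or dose response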
# GPR7 antag: antagonists of human GPR7 (neuropeptides B/W receptor 1). inhibition, % at 4.4 µM. GPR7-expressing cells, fluorescence antagonist assay. AID 1861. P48145. 290,000 tested, 1.1% active; in the data active = inhibition above about 16%, passing the limit was not always enough;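 also: cells stimulated with the agonist NPW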
# Target sequence (P48145 whole entry, looked up): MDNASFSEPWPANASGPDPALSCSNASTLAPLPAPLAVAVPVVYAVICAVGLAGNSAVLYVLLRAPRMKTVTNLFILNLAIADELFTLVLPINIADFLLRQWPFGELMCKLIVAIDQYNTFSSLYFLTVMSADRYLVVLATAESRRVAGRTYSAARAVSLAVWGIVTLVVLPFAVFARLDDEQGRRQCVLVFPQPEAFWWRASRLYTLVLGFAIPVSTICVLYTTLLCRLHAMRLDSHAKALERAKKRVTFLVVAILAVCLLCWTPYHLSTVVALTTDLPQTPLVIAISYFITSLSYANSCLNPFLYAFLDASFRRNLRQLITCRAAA
# NS3 helicase inh: blocks Hepatitis C virus NS3 helicase unwinding; NS3 helicase DNA unwinding, Cy5 molecular beacon fluorescence; inhibition, % at 10.9 µM; 290,000 tested, 0.56% active;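 active = inhibition above the mean of all tested compounds plus 3 SD, set per campaign, cut at about 35% in these data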
#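 test system = hepatitis C virus NS3 helicase domain fragment enzyme | reagent = annealed dual-labelled DNA beacon duplex, ATP-started | times = 1 h at 25 °C | detection = Cy5 fluorescence, 0 and 60 min reads | read-out basis = percent inhibition from t60/t0 fluorescence ratio | control set = DMSO and thioflavine S | replication = one well per compound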
# DNA FID counter-1: counter-screen for HCV NS3 helicase inhibitors: DNA intercalator displacement; DNA fluorescent intercalator displacement, fluorescence; inhibition, % at 7.9 µM; 290,000 tested, 0.17% active; AID 1845;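 also: higher means more ethidium bromide displaced from hairpin DNA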
# HCV core dimer: HCV core protein dimerization inhibition; TR-FRET GST/Flag-core106 dimerization, 1536-well; 300,000 tested, 0.33% active; inhibition, % at 5 µM;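 active = inhibition above the mean of all tested compounds plus 3 SD, set per screening campaign, cut at about 45% in these data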
#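 System: GST-tagged and Flag-tagged HCV core protein residues 1-106 / Input: core106 proteins, GST 13.5 nM and Flag 17 nM / Buffer or medium: KF-containing HEPES buffer, pH 7.45, DTT, CHAPS, BSA / Probe or stimulus: Eu-anti-GST and XL665-anti-Flag labelled anti-tag antibodies / Schedule: 4 h, 22.5 °C incubation / Technique: TR-FRET 671 and 617 nm emission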
# NS3 helicase cf: confirmation of Hepatitis C virus NS3 helicase inhibitors; shares compounds with NS3 helicase inh; NS3 helicase DNA unwinding, Cy5 molecular beacon fluorescence; inhibition, % at 10.9 µM; 1,600 tested, 31% active;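 active = inhibition above the mean of all tested compounds plus 3 SD, cutoff set per campaign, cut at about 36% in these data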
# DNA FID counter-2: counter-screen for HCV NS3 helicase inhibitors: DNA intercalator displacement | shares compounds with NS3 helicase inh | DNA fluorescent intercalator displacement, fluorescence | inhibition, % at 7.9 µM | 1,600 tested, 4% active | AID 1945;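 also: higher means more displacement of ethidium bromide from the DNA hairpin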
# DNA FID DR: counter-screen for HCV NS3 helicase inhibitors: DNA intercalator displacement dose response | shares compounds with NS3 helicase inh | fluorescent intercalator displacement from DNA, fluorescence | IC50, µM | 120 tested, under 10 active; call rule not given here
# A number is an active result; . = inactive; / = no result given. Rule as the data show it, unless noted: active = inhibition above about 37%; inactive = the rest.
SMILES,p-CIP stab down,GPR7 antag,NS3 helicase inh,DNA FID counter-1,HCV core dimer,NS3 helicase cf,DNA FID counter-2,others
COc1ccc(-n2c(=O)c3c4c(sc3n3c(=S)[nH]nc23)COC(C(C)C)C4)cc1 (configuration not stated),.,.,.,.,.,/,/,
O=C(NC(=S)NC1CCCCC1)c1ccc(F)cc1,.,.,.,.,.,/,/,
O=C(N/C(=C\c1ccccc1)C(=O)N1CCOCC1)c1ccccc1Cl,.,.,36,.,.,.,.,
O=c1[nH]cnc2c1N=C(c1cccc([N+](=O)[O-])c1)CC(c1ccccc1)N2 (configuration not stated),.,.,.,.,.,/,/,
FC(F)(F)c1ccc(C2Nc3cccc4cccc(c34)N2)cc1,.,.,.,.,/,/,/,
Cc1cccc(C(=O)Nc2ccc(C(=O)N/N=C/c3ccc(C)o3)cc2)c1,.,.,41,.,.,.,.,
CCOC(=O)c1ccc2c(c1)C1C=CCC1C(C(=O)O)N2 (configuration not stated),.,.,39,.,88,91,.,
CC12CCCCC1NS(=O)(=O)OC2 (configuration not stated),.,.,41,.,.,.,.,
O=C(NCCNC(=O)c1cc(Cl)ccc1Cl)c1ccco1,.,.,.,.,.,/,/,
O=C(N/N=C/c1ccc(OC(F)F)cc1)c1cccc(S(=O)(=O)N2CCOCC2)c1,.,.,.,.,.,/,/,
O=C(O)c1ccc(S(=O)(=O)N(CCc2ccccc2)Cc2ccc(Cl)cc2)cc1,.,.,45,.,.,.,.,
Cc1cccc(-c2nnc(SCC#N)n2-c2cccc(Cl)c2)c1,.,.,.,.,.,/,/,
Cc1ccc(S(=O)(=O)N(Cc2ccc(Cl)cc2)c2ccccc2C(=O)O)cc1,.,.,36,.,.,41,.,
COC(=O)c1ccc(CN2CCN(CC(C)C)C(CCO)C2)cc1 (configuration not stated),.,.,38,.,.,.,.,
COc1ccc(Nc2cc(C(=O)NCc3ccccn3)c3ccccc3n2)c(OC)c1,.,.,.,.,.,/,/,
O=C(NCc1ccco1)c1ccc(N2CCCCC2)c([N+](=O)[O-])c1,.,.,50,.,.,.,.,
CSc1nc(C(=O)N2CCCC(C(=O)c3ccc(Cl)cc3)C2)cs1 (configuration not stated),.,.,.,.,.,/,/,
O=C(C(Cc1ccccc1)n1cccc1)N1CCCCC1 (configuration not stated),.,.,.,.,.,/,/,
C=CCn1c(=O)c(C(=O)NC(C)c2ccccc2)c(O)c2ccccc21 (configuration not stated),.,.,.,.,.,/,/,
O=C1N=c2ccccc2=C1c1sc(Nc2ccc(O)cc2)nc1O,.,.,72,.,/,.,.,
COc1cc(C(c2c(C(=O)O)[nH]c3ccccc23)c2c(C(=O)O)[nH]c3ccccc23)ccc1OCc1ccccc1,.,.,37,.,.,.,.,
COc1cc([N+](=O)[O-])cc(/C=N/NC(=O)C(C)Nc2cccc3ccccc23)c1O (configuration not stated),.,.,37,.,.,39,.,
CN(C)c1ccc(C(=O)c2ccccc2)cc1,.,.,.,.,.,/,/,
CN(c1nc2nonc2nc1NC1CC1)C1CCOC1 (configuration not stated),.,.,.,.,.,/,/,
CCC(C)(C(=O)NC1CCCC1)N(C(=O)CC1NC(=O)NC1=O)c1c(C)n(C)n(-c2ccccc2)c1=O (configuration not stated),.,.,.,.,.,/,/,
SMILES,p-CIP stab down,GPR7 antag,NS3 helicase inh,DNA FID counter-1,HCV core dimer,NS3 helicase cf,DNA FID counter-2,others
Cc1nc(SCC(=O)Nn2c(-c3ccccc3)nc3ccccc3c2=O)n[nH]1,.,.,47,.,.,.,.,
CCSc1nc2c(c(=O)[nH]1)C(c1cccnc1)C(C(=O)OC)=C(C)N2 (configuration not stated),.,.,39,.,.,.,.,
O=[N+]([O-])c1ccc(N2CCN(S(=O)(=O)c3ccc4ccccc4c3)CC2)cc1NCC1CCCO1 (configuration not stated),.,.,53,.,.,.,.,
COCCn1c(=S)[nH]c2sc3c(c2c1=O)CCCC3,.,.,52,.,.,.,.,
O=C(O)/C(=C\c1ccco1)NC(=O)c1cccc2ccccc12,.,.,53,.,.,.,.,
O=S(=O)(Nc1nc2ccccc2nc1NCC1CCCO1)c1ccc(F)cc1 (configuration not stated),.,.,42,.,.,.,.,
Clc1cccc(C2Nc3cccc4cccc(c34)N2)c1Cl,.,.,49,.,.,.,.,
CC1CCc2c(sc(/N=C/c3ccco3)c2C(N)=O)C1 (configuration not stated),.,.,37,.,.,.,.,
CC1=CN2C(=N)/C(=C/c3ccc([N+](=O)[O-])o3)C(=O)N=C2S1,.,.,51,.,.,53,.,DNA FID DR=.
CN(/N=C\c1ccc(O)c(O)c1)c1nc(-c2ccccc2)cc(-c2ccccc2)n1,.,.,.,.,.,/,/,
O=C(O)c1ccccc1/C=N/NC(=O)c1cc(-c2ccco2)nc2ccccc12,.,.,42,.,.,68,.,DNA FID DR=.
CN(C)c1ccc(N=Nc2ccc(C(=O)O)cc2)cc1,.,.,63,.,.,.,.,
O=C(Cn1nc2ccccc2n1)N/N=C/c1cc([N+](=O)[O-])ccc1O,.,.,.,.,.,/,/,
Cc1ccc(S(=O)(=O)n2cccc2C)cc1,/,/,/,/,.,/,/,
O=C(CN1CCOc2ccccc21)NC1CCN(Cc2ccccc2)CC1,.,.,.,.,.,/,/,
CC(=O)c1cccc(-n2nnnc2SCC(=O)Nc2cc(C)on2)c1,.,.,.,.,.,/,/,
Cc1ccccc1NC(=S)NCCSc1ccc(Cl)cc1,.,.,78,49,.,.,.,
COc1ccc(S(=O)(=O)NCC(c2cccnc2)N2CCN(Cc3ccccc3)CC2)cc1C (configuration not stated),.,.,.,.,.,/,/,
COc1ccccc1N/C(N)=N/c1nc(C)cc(C)n1,.,.,.,.,.,/,/,
O=C(CSc1nnnn1-c1ccc(F)cc1F)Nc1ccccc1F,.,.,.,.,.,/,/,
Cc1ccc(NC(=O)CN2C(=O)S/C(=C\C(=O)Nc3ccc(Cl)cc3)C2=O)cc1,.,.,41,.,.,.,.,
Cc1ccc(NC(=O)Nc2cccc(C)n2)cc1,.,.,.,.,.,/,/,
